# Assay results: ChEMBL document CHEMBL2311290 (J Med Chem, 2013)
# The source made the active and inactive calls. The rule behind the calls is not given here.
# Experiments:
# [1] = biological target: Coagulation factor XI (Homo sapiens) (UniProt P03951); assay: Inhibition of human FXIa assessed as S-2366 hydrolysis at 250 uM after 10 mins by microplate reader analysis
# How it was run: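 Human FXIa at 0.765 nM final in pH 7.4 Tris buffer (150 mM NaCl, 0.1% PEG8000, 0.02% Tween80). It is preincubated 10 min at 37 °C with the agent or solvent, then 345 µM S-2366 is added. Initial rate of A405 increase gives residual activity relative to no-inhibitor control.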
# [2] = biological target: Coagulation factor XI (Homo sapiens) (UniProt P03951); assay: Inhibition of human FXIa assessed as S-2366 hydrolysis at 300 uM after 10 mins by microplate reader analysis
# How it was run: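 Human FXIa (0.765 nM final) preincubated 10 min at 37 °C with inhibitor or solvent reference in pH 7.4 50 mM Tris-HCl, 150 mM NaCl, 0.1% PEG8000, 0.02% Tween80. S-2366 (345 µM) then added, and initial A405 rate read on a microplate reader. Residual activity is expressed relative to the no-inhibitor control. Highest concentration tested was 300 µM.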
# [3] = biological target: T1, Coagulation factor VII (Homo sapiens) (UniProt P08709); assay: Inhibition of human FVIIa at 3.7 mg/ml after 60 secs by spectrophotometry
# T1 sequence (whole entry): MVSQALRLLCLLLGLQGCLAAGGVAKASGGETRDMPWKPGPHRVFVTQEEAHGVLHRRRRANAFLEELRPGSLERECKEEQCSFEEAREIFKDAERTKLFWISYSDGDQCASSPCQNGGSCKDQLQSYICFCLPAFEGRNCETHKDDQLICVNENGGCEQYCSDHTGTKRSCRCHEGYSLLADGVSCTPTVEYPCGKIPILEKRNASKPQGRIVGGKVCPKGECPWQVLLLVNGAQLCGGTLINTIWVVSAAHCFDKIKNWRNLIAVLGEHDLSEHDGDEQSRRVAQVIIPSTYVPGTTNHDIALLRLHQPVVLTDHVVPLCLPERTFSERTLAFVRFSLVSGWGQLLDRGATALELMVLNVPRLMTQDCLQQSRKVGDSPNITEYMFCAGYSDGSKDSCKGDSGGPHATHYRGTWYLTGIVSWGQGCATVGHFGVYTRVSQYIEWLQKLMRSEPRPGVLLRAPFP
# How it was run: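 Chromogenic hydrolysis with at least six serial concentrations of the agent and spectrophotometric residual activity. Factor VIIa was 8 nM with 1000 µM Spectrozyme FVIIa plus 40 nM recombinant tissue factor. Bovine chymotrypsin was 500 ng/mL with 240 µM Spectrozyme CTY.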
# [4] = test system: Blood; assay: Anticoagulant activity in human whole blood assessed as clot formation time at 190 ug/ml by thromboelastography (reference value: 6.0 mins); format: functional
# How it was run: (§1)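 Thromboelastography in sodium-citrated human whole blood at 37 °C. 340 µL of blood containing 10 µL of the agent (or high-purity water) is added to a cup holding 20 µL of 200 mM CaCl2 stock, oscillating through 4°45′ at 0.1 Hz. Clot force on a central pin is recorded and read out as R, α, MA and G.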
# [5] = test system: Blood; assay: Anticoagulant activity in human whole blood assessed as maximum amplitude at 135 ug/ml by thromboelastography (reference value: 59 mm); format: functional; how it was run: as §1
# [6] = test system: Plasma; assay: Anticoagulant activity in human plasma assessed as concentration required to double […] prothrombin time; format: functional
# How it was run: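 Prothrombin time is a one-stage recalcification assay read on a fibrometer. 10 µL of the agent is made up to 100 µL with citrated human plasma and incubated 30 s at 37 °C. Clotting is started with 200 µL of prewarmed thromboplastin-D. A quadratic trend line of clotting time versus concentration gives the concentration that doubles clotting time. Water or organic vehicle serves as the blank.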
# [7] = test system: Blood; assay: Anticoagulant activity in human whole blood assessed as maximum amplitude at 280 ug/ml by thromboelastography (reference value: 59 mm); format: functional; how it was run: as §1
# [8] = biological target: Coagulation factor XI (Homo sapiens) (UniProt P03951); conditions: 3 uM
# [9] = biological target: Prothrombin (Homo sapiens, UniProt P00734); assay: Inhibition of human thrombin after 60 secs by spectrophotometry
# How it was run: (§2)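 Chromogenic substrate hydrolysis at pH 7.4 with at least six serially diluted concentrations of the agent. Residual activity is read spectrophotometrically and the IC50 is obtained from a dose–response fit. Substrate levels were set from its KM. Final enzyme/substrate: thrombin 6 nM/50 µM Spectrozyme TH; FXa 1.09 nM/125 µM; FXIIa 5 nM/125 µM; FIXa 89 nM/850 µM.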
# [10] = test system: Blood; assay: Anticoagulant activity in human whole blood assessed as clot formation time at 135 ug/ml by thromboelastography (reference value: 6.0 mins); format: functional; how it was run: as §1
# [11] = test system: Blood; assay: Anticoagulant activity in human whole blood assessed as angle alpha at 135 ug/ml by thromboelastography (reference value: 56.4 deg); format: functional; how it was run: as §1
# [12] = test system: Blood; assay: Anticoagulant activity in human whole blood assessed as clot formation time at 280 ug/ml by thromboelastography (reference value: 6.0 mins); format: functional; how it was run: as §1
# [13] = test system: Blood; assay: Anticoagulant activity in human whole blood assessed as clot formation time at 20 ug/ml by thromboelastography (reference value: 6.0 mins); format: functional; how it was run: as §1
# [14] = test system: Plasma; assay: Ratio of concentration required to double clotting time for compound to enoxaparin in human plasma; format: functional
# [15] = test system: Blood; assay: Anticoagulant activity in human whole blood assessed as maximum amplitude at 20 ug/ml by thromboelastography (reference value: 59 mm); format: functional; how it was run: as §1
# [16] = test system: Blood; assay: Anticoagulant activity in human whole blood assessed as maximum amplitude at 190 ug/ml by thromboelastography (reference value: 59 mm); format: functional; how it was run: as §1
# [17] = organism: Bos taurus; assay: Inhibition of bovine chymotrypsin at 1.8 mg/ml after 60 secs by spectrophotometry
# [18] = test system: Plasma; assay: Anticoagulant activity in human plasma assessed as concentration required to double activated partial […] time; format: functional
# How it was run: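 Citrated pooled normal human plasma (90 µL) plus 10 µL of the test agent and 100 µL of prewarmed ellagic acid APTT reagent (0.2% ellagic acid). The mixture is incubated 4 min at 37 °C, then clotting is started with prewarmed 25 mM CaCl2 and read on a fibrometer. Clotting time versus concentration is fitted to a quadratic trend line to get the concentration that doubles it. Water or organic vehicle serves as the blank.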
# [19] = test system: Blood; assay: Anticoagulant activity in human whole blood assessed as angle alpha at 190 ug/ml by thromboelastography (reference value: 56.4 deg); format: functional; how it was run: as §1
# [20] = test system: Blood; assay: Anticoagulant activity in human whole blood assessed as angle alpha at 20 ug/ml by thromboelastography (reference value: 56.4 deg); format: functional; how it was run: as §1
# [21] = biological target: T2, Serine protease 1 (Bos taurus) (UniProt P00760); assay: Inhibition of bovine trypsin at 1.8 mg/ml after 60 secs by spectrophotometry
# T2 sequence (whole entry): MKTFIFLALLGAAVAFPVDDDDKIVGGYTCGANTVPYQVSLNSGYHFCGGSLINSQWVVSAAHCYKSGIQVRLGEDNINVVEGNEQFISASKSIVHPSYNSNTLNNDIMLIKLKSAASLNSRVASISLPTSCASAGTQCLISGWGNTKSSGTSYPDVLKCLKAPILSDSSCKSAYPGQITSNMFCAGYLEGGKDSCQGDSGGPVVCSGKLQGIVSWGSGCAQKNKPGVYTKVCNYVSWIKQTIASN
# How it was run: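 Chromogenic substrate hydrolysis assay of bovine trypsin (72.5 ng/mL in the well) with 80 µM substrate, with substrate level chosen from its KM. Enzyme stock was in 50 mM Tris-HCl pH 7.4, 150 mM NaCl, 0.1% PEG8000, 0.02% Tween80. Fractional residual activity was read spectrophotometrically across at least six serial inhibitor dilutions to derive IC50.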
# [22] = biological target: Coagulation factor X (Homo sapiens, UniProt P00742); assay: Inhibition of human FXa after 60 secs by spectrophotometry
# Chain of Coagulation factor X (P00742 41-179 limits assumed): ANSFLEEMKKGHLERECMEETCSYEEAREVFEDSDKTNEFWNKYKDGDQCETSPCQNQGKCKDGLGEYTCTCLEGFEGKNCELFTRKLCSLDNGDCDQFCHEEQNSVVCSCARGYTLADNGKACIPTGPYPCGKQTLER
# Chain of Coagulation factor X (P00742 235-488 limits assumed): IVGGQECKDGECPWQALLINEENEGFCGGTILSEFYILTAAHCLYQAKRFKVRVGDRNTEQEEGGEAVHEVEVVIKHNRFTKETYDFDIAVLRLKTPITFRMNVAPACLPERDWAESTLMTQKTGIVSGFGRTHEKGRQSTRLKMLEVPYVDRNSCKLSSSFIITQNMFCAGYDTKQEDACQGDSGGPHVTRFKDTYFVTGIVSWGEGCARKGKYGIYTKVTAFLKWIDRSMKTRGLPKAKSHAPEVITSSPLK
# [23] = biological target: Coagulation factor IX (Homo sapiens, UniProt P00740); assay: Inhibition of human FIXa after 60 secs by spectrophotometry
# Chain of Coagulation factor IX (P00740 47-191 limits assumed): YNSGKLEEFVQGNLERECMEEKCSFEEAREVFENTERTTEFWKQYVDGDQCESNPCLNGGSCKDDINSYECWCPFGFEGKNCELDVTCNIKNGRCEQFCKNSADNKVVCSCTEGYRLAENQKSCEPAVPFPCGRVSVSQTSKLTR
# Chain of Coagulation factor IX (P00740 227-461 limits assumed): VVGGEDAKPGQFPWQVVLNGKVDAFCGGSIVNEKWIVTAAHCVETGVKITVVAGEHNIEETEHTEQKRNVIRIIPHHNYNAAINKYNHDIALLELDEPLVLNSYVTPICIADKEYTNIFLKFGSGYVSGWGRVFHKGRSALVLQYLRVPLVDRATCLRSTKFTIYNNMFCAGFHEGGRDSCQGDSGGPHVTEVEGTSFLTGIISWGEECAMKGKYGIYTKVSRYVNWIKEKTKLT
# [24] = biological target: T3, Coagulation factor XII (Homo sapiens) (UniProt P00748); assay: (§3) Inhibition of FXIIa (unknown origin) after 60 secs by spectrophotometry; how it was run: as §2
# T3 sequence (whole entry): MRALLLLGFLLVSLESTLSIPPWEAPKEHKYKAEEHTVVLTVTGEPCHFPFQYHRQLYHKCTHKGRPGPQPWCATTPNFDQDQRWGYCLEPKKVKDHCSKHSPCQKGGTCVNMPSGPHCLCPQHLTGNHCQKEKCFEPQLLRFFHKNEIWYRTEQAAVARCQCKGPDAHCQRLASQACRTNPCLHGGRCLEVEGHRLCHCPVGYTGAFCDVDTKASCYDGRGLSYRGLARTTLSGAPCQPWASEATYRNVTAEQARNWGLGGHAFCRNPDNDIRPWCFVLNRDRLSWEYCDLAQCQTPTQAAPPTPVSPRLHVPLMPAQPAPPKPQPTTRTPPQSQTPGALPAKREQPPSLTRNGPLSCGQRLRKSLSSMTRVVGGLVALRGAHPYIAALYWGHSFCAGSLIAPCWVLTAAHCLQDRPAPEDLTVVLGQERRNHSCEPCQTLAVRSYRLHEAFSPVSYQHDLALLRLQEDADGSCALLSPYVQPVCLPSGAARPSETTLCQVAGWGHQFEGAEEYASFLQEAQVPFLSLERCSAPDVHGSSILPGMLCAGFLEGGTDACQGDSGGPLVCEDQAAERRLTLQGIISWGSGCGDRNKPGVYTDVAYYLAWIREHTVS
# [25] = biological target: T4, Coagulation factor XII (Homo sapiens, UniProt P00748); assay: as §3; how it was run: as §2
# T4 sequence (P00748 whole entry): T3 sequence (whole entry)
# Chain of Coagulation factor XI (Homo sapiens) (P03951 19-387 limits assumed): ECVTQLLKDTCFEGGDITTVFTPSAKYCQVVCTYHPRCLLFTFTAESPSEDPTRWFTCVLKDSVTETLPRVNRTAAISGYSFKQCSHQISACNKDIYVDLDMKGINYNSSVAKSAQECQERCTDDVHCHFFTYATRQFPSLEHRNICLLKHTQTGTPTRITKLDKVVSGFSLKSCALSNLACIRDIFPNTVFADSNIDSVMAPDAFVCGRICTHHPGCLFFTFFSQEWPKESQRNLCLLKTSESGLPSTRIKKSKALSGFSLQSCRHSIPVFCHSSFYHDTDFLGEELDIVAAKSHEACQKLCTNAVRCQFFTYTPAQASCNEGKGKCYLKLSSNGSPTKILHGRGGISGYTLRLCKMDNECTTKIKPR
# Chain of Coagulation factor XI (Homo sapiens) (P03951 388-625 limits assumed): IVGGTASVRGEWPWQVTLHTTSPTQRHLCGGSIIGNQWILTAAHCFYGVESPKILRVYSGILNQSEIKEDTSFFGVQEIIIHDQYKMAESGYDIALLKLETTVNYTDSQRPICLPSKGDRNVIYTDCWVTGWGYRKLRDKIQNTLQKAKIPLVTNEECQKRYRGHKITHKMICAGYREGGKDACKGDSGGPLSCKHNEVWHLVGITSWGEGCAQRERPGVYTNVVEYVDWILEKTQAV
structure (smiles),measurement,setting,value
COc1cc([C@H]2Oc3cc([C@H]4Oc5cc(OS(=O)(=O)O)cc(O)c5C(=O)[C@@H]4OS(=O)(=O)O)ccc3O[C@@H]2COS(=O)(=O)O)ccc1OS(=O)(=O)O,inhibition,[1],inactive
O=C(/C=C/c1ccc(OS(=O)(=O)O)c(OS(=O)(=O)O)c1)O[C@@H]1C[C@](O)(C(=O)O)C[C@@H](OS(=O)(=O)O)[C@H]1OS(=O)(=O)O,inhibition,[1],inactive
O=C(CCCc1cc(OS(=O)(=O)O)ccc1OS(=O)(=O)O)N1CCc2c(ccc(OS(=O)(=O)O)c2OS(=O)(=O)O)C1,inhibition,[1],inactive
O=C(CCc1cc(OS(=O)(=O)O)ccc1OS(=O)(=O)O)N1CCc2cc(OS(=O)(=O)O)c(OS(=O)(=O)O)cc2C1,inhibition,[1],inactive
O=C(O)C1Cc2c(OS(=O)(=O)O)ccc(OS(=O)(=O)O)c2CN1C(=O)CCCCc1cc(OS(=O)(=O)O)ccc1OS(=O)(=O)O (centres undefined),inhibition,[1],inactive
O=C(O)C1Cc2c(OS(=O)(=O)O)ccc(OS(=O)(=O)O)c2CN1C(=O)CCCc1cc(OS(=O)(=O)O)ccc1OS(=O)(=O)O (centres undefined),inhibition,[1],inactive
O=C(O)C1Cc2c(OS(=O)(=O)O)ccc(OS(=O)(=O)O)c2CN1C(=O)CCc1cc(OS(=O)(=O)O)ccc1OS(=O)(=O)O (centres undefined),inhibition,[1],inactive
O=C(O)C1Cc2cc(OS(=O)(=O)O)c(OS(=O)(=O)O)cc2CN1C(=O)CCCCc1cc(OS(=O)(=O)O)ccc1OS(=O)(=O)O (centres undefined),inhibition,[1],inactive
O=C(O)C1Cc2cc(OS(=O)(=O)O)c(OS(=O)(=O)O)cc2CN1C(=O)CCCc1cc(OS(=O)(=O)O)ccc1OS(=O)(=O)O (centres undefined),inhibition,[1],inactive
O=C(O)C1Cc2cc(OS(=O)(=O)O)c(OS(=O)(=O)O)cc2CN1C(=O)CCc1cc(OS(=O)(=O)O)ccc1OS(=O)(=O)O (centres undefined),inhibition,[1],inactive
O=C(OC[C@H]1O[C@@H](OC(=O)c2cc(O)c(O)c(O)c2)[C@H](OC(=O)c2cc(O)c(O)c(O)c2)[C@@H](OC(=O)c2cc(O)c(O)c(O)c2)[C@@H]1OC(=O)c1cc(O)c(O)c(O)c1)c1cc(O)c(O)c(O)c1,inhibition,[2],inactive
O=C(OC[C@H]1O[C@@H](OC(=O)c2cc(OS(=O)(=O)[O-])c(O)c(OS(=O)(=O)[O-])c2)[C@H](OC(=O)c2cc(OS(=O)(=O)[O-])c(O)c(OS(=O)(=O)[O-])c2)[C@@H](OC(=O)c2cc(OS(=O)(=O)[O-])c(O)c(OS(=O)(=O)[O-])c2)[C@@H]1OC(=O)c1cc(OS(=O)(=O)[O-])c(O)c(OS(=O)(=O)[O-])c1)c1cc(OS(=O)(=O)[O-])c(O)c(OS(=O)(=O)[O-])c1.[Na+].[Na+].[Na+].[Na+].[Na+].[Na+].[Na+].[Na+].[Na+].[Na+] [sulfated pentagalloylglucoside],inhibition,[3],inactive
same,Time,[4],37.8 min
same,Activity,[5],49.8 mm
same,2PT,[6],298 µg/mL
same,Activity,[7],15.1 mm
same,Efficacy,[8],100%
same,IC50,[9],622 µM
same,Time,[10],22.8 min
same,Activity,[11],30.6 degree
same,Time,[12],87.1 min
same,Time,[13],6.6 min
same,Ratio,[14],18
same,Activity,[15],62 mm
same,Activity,[16],43.5 mm
same,inhibition,[17],inactive
same,2aPTT,[18],96 µg/mL
same,Activity,[19],9.4 degree
same,Activity,[20],51.4 degree
same,inhibition,[21],inactive
same,IC50,[22],136 µM
same,IC50,[23],582 µM
same,Efficacy,[24],55.7%
same,IC50,[25],131 µM
